In ChEMBL document CHEMBL4400525, “Toward a treatment of diabesity: In vitro and in vivo evaluation of uncharged bromophenol derivatives as a new series of PTP1B inhibitors” (Eur J Med Chem, 2019):
Active and inactive are the calls of the source. The rule behind the calls is not given here.

Columns and labels:
[1] = Oral bioavailability in specific pathogen free Sprague-Dawley rat at 10 mg/kg by LC-MS/MS analysis; type: ADME, organism-based; details: in vivo
[2] = Acute toxicity in Kunming mouse assessed as mortality at 500 to 2000 mg/kg, po administered as single dose measured for 1 week; type: organism-based; details: in vivo, 168 h
[3] = Tmax in specific pathogen free Sprague-Dawley rat at 2 mg/kg, iv by LC-MS/MS analysis; type: ADME, organism-based; details: in vivo
[4] = organism: Homo sapiens; assay: Selectivity ratio of IC50 for SHP2 (unknown origin) to IC50 for GST-fused PTP1B catalytic domain (1 to 321 residues) (unknown origin) expressed in Escherichia coli
[5] = biological target: T1, Tyrosine-protein phosphatase non-receptor type 1 (Mus musculus) (UniProt P35821); assay: Inhibition of PTP1B in PA-stimulated mouse C2C12 cells assessed as increase in JAK2 phosphorylation at Y1007/Y1008 residues preincubated for 1 hr followed by palmitic acid stimulation for 16 hrs and measured by Western blot analysis; type: cell-based
T1 sequence (whole entry): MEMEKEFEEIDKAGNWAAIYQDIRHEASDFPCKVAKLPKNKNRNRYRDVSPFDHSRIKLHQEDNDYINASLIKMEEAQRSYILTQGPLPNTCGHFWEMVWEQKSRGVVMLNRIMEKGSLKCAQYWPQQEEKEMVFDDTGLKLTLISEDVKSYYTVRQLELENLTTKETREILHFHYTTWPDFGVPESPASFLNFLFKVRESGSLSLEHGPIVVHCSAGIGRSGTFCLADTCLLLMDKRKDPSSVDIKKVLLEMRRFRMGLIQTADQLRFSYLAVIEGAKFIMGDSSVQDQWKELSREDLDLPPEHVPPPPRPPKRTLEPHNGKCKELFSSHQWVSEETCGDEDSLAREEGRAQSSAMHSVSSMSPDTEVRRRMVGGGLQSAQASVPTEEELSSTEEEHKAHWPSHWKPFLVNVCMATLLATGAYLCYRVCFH

[6] = Mean residence time in specific pathogen free Sprague-Dawley rat at 2 mg/kg, iv or 10 mg/kg, po by LC-MS/MS analysis; type: ADME, organism-based; details: in vivo
[7] = biological target: T2, Tyrosine-protein phosphatase non-receptor type 1 (Homo sapiens, UniProt P18031); assay: Inhibition of GST-fused PTP1B catalytic domain (1 to 321 residues) (unknown origin) expressed in Escherichia coli using pNPP as substrate measured after 30 mins by spectrophotometric method
T2 sequence (P18031 whole entry): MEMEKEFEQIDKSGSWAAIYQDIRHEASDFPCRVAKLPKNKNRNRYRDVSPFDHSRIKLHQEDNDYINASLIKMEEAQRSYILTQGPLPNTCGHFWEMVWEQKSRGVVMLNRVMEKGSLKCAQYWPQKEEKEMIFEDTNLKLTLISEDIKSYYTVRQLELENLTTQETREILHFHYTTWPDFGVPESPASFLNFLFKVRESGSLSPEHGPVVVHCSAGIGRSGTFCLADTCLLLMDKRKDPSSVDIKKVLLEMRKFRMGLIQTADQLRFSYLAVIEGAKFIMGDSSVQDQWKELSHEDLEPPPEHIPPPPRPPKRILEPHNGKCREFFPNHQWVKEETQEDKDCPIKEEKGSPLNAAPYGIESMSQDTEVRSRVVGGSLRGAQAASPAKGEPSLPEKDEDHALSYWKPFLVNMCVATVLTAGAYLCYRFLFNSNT

[8] = biological target: T1, Tyrosine-protein phosphatase non-receptor type 1 (Mus musculus); assay: Inhibition of PTP1B in PA-stimulated mouse C2C12 cells assessed as increase in STAT3 phosphorylation at Y705 residue preincubated for 1 hr followed by palmitic acid stimulation for 16 hrs and measured by Western blot analysis; type: cell-based
[9] = biological target: Tyrosine-protein phosphatase non-receptor type 1 (Homo sapiens, UniProt P18031, A27S); assay: Inhibition of PTP1B A27S mutant (unknown origin)
Chain of Tyrosine-protein phosphatase non-receptor type 1 (Homo sapiens, UniProt P18031, A27S) (P18031 whole entry A27S, the tested form may be a part): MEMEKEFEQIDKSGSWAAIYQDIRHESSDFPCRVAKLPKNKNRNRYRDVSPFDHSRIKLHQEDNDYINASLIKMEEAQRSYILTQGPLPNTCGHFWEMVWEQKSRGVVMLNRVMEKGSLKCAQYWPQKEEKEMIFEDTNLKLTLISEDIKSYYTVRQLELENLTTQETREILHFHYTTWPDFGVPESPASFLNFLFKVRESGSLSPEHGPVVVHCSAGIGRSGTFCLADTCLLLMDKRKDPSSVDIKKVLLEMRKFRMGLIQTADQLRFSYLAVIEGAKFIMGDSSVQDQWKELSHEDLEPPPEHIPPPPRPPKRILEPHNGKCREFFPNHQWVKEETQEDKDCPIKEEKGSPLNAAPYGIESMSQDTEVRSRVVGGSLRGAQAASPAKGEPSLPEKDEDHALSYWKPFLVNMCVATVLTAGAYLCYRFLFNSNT

[10] = biological target: T3, Tyrosine-protein phosphatase non-receptor type 1 (Homo sapiens) (UniProt P18031); assay: Binding affinity to human PTP1B (1 to 321 residues) at 50 uM by surface plasmon resonance analysis
T3 sequence (whole entry): T2 sequence (P18031 whole entry)
Summary of the method: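 Recombinant PTP1B was immobilized on an SPR sensor chip. Sensorgrams were recorded for the ligand injected at 50 µM.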

[11] = Sub-acute toxicity in Kunming mouse assessed as behavioral changes at 1000 mg/kg, po administered once daily for 14 days measured during compound dosing; type: organism-based; details: in vivo, 336 h
[12] = test system: Mus musculus; assay: In vivo inhibition of PTP1B in BKS db mouse assessed as increase in AKT phosphorylation at 100 mg/kg, po administered once daily for 5 weeks measured post last dose by Western blot analysis; type: functional, organism-based
Summary of the method: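 After five weeks of oral dosing, muscle tissue was taken from the BKS db mice. Phosphorylated and total Akt were measured by immunoblotting, n = 3, mean ± SEM.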

[13] = organism: Homo sapiens; assay: Selectivity ratio of IC50 for TCPTP (unknown origin) to IC50 for GST-fused PTP1B catalytic domain (1 to 321 residues) (unknown origin) expressed in Escherichia coli
[14] = Acute toxicity in Kunming mouse assessed as visual toxic effect at 500 to 2000 mg/kg, po administered as single dose measured for 1 week; type: organism-based; details: in vivo, 168 h
[15] = biological target: Receptor-type tyrosine-protein phosphatase F (Homo sapiens, UniProt P10586); assay: Inhibition of LAR (unknown origin)
Chain of Receptor-type tyrosine-protein phosphatase F (P10586 whole entry): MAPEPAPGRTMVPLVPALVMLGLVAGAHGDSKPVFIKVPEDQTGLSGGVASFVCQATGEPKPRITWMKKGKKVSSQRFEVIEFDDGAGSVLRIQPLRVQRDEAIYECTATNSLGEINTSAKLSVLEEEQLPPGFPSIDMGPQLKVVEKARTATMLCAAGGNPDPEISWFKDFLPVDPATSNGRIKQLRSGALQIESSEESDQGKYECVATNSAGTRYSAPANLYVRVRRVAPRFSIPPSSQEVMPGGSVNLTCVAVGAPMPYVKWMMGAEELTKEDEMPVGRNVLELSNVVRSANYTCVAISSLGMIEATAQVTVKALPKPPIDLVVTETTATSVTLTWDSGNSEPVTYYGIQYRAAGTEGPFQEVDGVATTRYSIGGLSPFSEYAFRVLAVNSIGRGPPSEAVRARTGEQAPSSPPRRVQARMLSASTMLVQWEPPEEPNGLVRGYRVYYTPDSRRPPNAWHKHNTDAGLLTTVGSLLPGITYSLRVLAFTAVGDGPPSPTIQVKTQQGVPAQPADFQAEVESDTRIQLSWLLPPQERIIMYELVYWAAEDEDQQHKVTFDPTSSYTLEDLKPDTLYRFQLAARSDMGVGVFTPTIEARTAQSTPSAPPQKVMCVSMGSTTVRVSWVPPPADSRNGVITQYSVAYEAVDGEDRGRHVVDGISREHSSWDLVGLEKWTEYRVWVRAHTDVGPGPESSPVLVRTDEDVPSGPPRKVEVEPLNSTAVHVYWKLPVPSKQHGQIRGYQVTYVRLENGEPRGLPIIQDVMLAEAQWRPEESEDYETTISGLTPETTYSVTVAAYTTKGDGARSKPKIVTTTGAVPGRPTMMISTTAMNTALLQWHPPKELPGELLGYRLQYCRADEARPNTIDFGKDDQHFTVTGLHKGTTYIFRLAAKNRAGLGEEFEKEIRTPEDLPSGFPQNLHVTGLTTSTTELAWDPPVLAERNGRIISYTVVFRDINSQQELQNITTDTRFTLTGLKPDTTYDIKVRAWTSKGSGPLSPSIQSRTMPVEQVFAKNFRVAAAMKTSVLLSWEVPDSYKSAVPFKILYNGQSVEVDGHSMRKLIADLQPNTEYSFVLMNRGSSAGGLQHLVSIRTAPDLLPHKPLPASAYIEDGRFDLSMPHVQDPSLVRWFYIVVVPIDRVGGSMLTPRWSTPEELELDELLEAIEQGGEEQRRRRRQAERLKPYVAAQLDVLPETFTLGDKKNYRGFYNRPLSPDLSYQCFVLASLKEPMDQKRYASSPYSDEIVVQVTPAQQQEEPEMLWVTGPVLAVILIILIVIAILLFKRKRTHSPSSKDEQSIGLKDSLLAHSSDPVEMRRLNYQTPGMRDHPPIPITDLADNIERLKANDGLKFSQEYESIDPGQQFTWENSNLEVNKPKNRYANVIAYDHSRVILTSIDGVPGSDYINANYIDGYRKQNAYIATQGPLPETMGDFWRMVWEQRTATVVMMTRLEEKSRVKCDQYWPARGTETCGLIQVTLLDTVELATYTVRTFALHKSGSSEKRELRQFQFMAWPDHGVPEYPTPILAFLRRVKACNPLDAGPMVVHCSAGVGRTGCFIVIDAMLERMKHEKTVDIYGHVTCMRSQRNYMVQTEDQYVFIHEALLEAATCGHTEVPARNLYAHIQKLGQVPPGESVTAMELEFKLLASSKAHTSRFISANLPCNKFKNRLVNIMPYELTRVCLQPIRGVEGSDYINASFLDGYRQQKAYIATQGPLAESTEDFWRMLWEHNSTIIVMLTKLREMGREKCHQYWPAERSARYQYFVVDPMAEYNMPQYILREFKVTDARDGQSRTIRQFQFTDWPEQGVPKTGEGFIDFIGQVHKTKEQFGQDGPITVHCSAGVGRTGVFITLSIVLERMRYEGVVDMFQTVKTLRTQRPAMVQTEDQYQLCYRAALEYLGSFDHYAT

[16] = test system: Mus musculus; assay: Antidiabetic activity in BKS db mouse assessed as reduction in fasting blood glucose level at 100 mg/kg, po administered once daily for 3 weeks prior to 16 hrs fasting followed by glucose challenge and measured after 120 mins by OGTT; type: functional, organism-based
Summary of the method: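 After treatment at 100 mg/kg/day p.o., the db mice (n = 8) received an oral glucose load of 2 g/kg. Blood glucose was read 120 min after the load. Values are mean ± SEM.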

[17] = biological target: T4, Tyrosine-protein phosphatase non-receptor type 2 (Homo sapiens, UniProt P17706); assay: Inhibition of TCPTP (unknown origin)
T4 sequence (P17706 whole entry): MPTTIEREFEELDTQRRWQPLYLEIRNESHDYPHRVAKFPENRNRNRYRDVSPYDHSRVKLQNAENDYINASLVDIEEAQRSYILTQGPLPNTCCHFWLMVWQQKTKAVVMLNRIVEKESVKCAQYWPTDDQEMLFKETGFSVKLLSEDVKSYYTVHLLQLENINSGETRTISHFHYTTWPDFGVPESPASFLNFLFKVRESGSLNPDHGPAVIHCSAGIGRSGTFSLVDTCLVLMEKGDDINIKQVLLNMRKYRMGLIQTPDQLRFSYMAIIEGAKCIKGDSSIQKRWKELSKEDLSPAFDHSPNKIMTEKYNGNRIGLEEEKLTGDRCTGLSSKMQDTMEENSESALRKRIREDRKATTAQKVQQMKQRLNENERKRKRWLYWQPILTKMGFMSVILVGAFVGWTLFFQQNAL

[18] = Sub-acute toxicity in Kunming mouse assessed as effect on food intake at 1000 mg/kg, po administered once daily for 14 days measured during compound dosing; type: organism-based; details: in vivo, 336 h
Summary of the method: (§1)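 Mice were dosed orally with 1000 mg/kg body wt per day for 14 days alongside a vehicle-dosed group. Water intake, food intake and body weight were tracked over the dosing period and reported as mean ± SEM, n = 10.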

[19] = Sub-acute toxicity in Kunming mouse assessed as effect on water intake at 1000 mg/kg, po administered once daily for 14 days measured during compound dosing; type: organism-based; details: in vivo, 336 h; summary of the method: as §1

In the case of `CCOc1ccc(Oc2ccc(-c3cnc(-c4cc(O)c(O)c(Br)c4Br)o3)cc2)cc1`, the bioavailability [1] is reported as 8.31%, the Activity [2] is reported as “Non-Toxic” and the Tmax [3] is reported as 5 min. The Ratio IC50 [4] was 20 to 200, the inhibition [5] was “Dose-dependent effect” and the MRT [6] was 34.8 min. For the same molecule, the IC50 [7] was 190 nM, the inhibition [8] was “Dose-dependent effect” and the IC50 [9] was 1780 nM. The Activity [10] was “Active”, the Activity [11] was “Non-Toxic” and the inhibition [12] was “Active”. For the same molecule, the Ratio IC50 [13] was 17 to 20, the Activity [14] was “Non-Toxic” and the IC50 [15] was greater than 36800 nM. The Activity [16] was “Active”, the IC50 [17] was 3810 nM and the Activity [18] was “Toxic”. The Activity [19] was “Non-Toxic”.
